According to ChEMBL document CHEMBL1914423, “New imidazo[2,1-b]thiazole derivatives: synthesis, in vitro anticancer evaluation, and in silico studies” (Eur J Med Chem, 2011):

How the values were obtained:
SF-268 = assay: Anticancer activity against human SF268 cells assessed as cell growth at 10^-5 M after 48 hrs by SRB assay; assay type: functional; conditions: SF-268, 48 h, read-out: Activity
UACC-62 = assay: Anticancer activity against human UACC62 cells assessed as cell growth at 10^-5 M after 48 hrs by SRB assay; assay type: functional; conditions: UACC-62, 48 h, read-out: Activity
In short: (§1)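 NCI-60 single-dose screen: cells in RPMI 1640 with 5% FBS and 2 mM L-glutamine, plated at 5000–40,000 cells/well by doubling time, and preincubated 24 h at 37 °C. Compound given at one concentration from DMSO stock. Cells TCA-fixed and SRB-stained, absorbance at 515 nm. Percent growth relative to time-zero and untreated controls; inhibition % = 100 − growth %.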

[1] = Antiproliferative activity against human A375P cells after 48 hrs by MTT assay; assay type: functional, cell-based
In short: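 A375P cells in DMEM with 10% FBS at 37 °C, 5% CO2. Seeded at 5×10³ cells/well, held 24 h, then treated with 12-point 3-fold serial dilutions for 48 h. Viability by MTT reduction. IC50 values are means of triplicate experiments.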

NCI/ADR-RES = assay: Anticancer activity against human NCI/ADR-RES cells assessed as cell growth at 10^-5 M after 48 hrs by SRB assay; assay type: functional; conditions: read-out: Activity
A498 = assay: Anticancer activity against human A498 cells assessed as cell growth at 10^-5 M after 48 hrs by SRB assay; assay type: functional; conditions: A498, 48 h, read-out: Activity
In short: (§2)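 NCI-60 single-dose screen at one concentration. Cells grown in RPMI 1640 with 5% FBS and 2 mM L-glutamine, plated at 5000–40,000 cells/well, and pre-incubated 24 h at 37 °C in 5% CO2 before DMSO-dissolved drug was added. Cells fixed with TCA, SRB-stained, absorbance read at 515 nm. Percent growth calculated against time-zero and untreated control plates.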

SR = assay: Anticancer activity against human SR cells assessed as cell growth at 10^-5 M after 48 hrs by SRB assay; assay type: functional; conditions: read-out: Activity; in short: as §1
SNB-19 = assay: Anticancer activity against human SNB19 cells assessed as cell growth at 10^-5 M after 48 hrs by SRB assay; assay type: functional; conditions: SNB-19, 48 h, read-out: Activity
DU-145 = assay: Anticancer activity against human DU145 cells assessed as cell growth at 10^-5 M after 48 hrs by SRB assay; assay type: functional; conditions: DU-145, 48 h, read-out: Activity; in short: as §2
SW-620 = assay: Anticancer activity against human SW620 cells assessed as cell growth at 10^-5 M after 48 hrs by SRB assay; assay type: functional; conditions: SW-620, 48 h, read-out: Activity; in short: as §1
HL-60(TB) = assay: Anticancer activity against human HL-60(TB) cells assessed as cell growth at 10^-5 M after 48 hrs by SRB assay; assay type: functional; conditions: HL-60, 48 h, read-out: Activity
In short: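 NCI-60 single-dose screen. Cells in RPMI 1640 with 5% FBS and 2 mM L-glutamine were plated at 5000–40,000 cells/well and preincubated 24 h at 37 °C before one compound concentration. Time-zero plates were TCA-fixed at drug addition. For suspension cells, settled cells were fixed with cold TCA, then SRB-stained and read at 515 nm. Percent growth was calculated from time-zero, control and treated absorbances.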

CAKI-1 = assay: Anticancer activity against human Caki1 cells assessed as cell growth at 10^-5 M after 48 hrs by SRB assay; assay type: functional; conditions: CAKI-1, 48 h, read-out: Activity; in short: as §2
OVCAR-4 = assay: Anticancer activity against human OVCAR4 cells assessed as cell growth at 10^-5 M after 48 hrs by SRB assay; assay type: functional; conditions: OVCAR-4, 48 h, read-out: Activity
SK-MEL-2 = assay: Anticancer activity against human SK-MEL-2 cells assessed as cell growth at 10^-5 M after 48 hrs by SRB assay; assay type: functional; conditions: SK-MEL-2, 48 h, read-out: Activity
SF-539 = assay: Anticancer activity against human SF539 cells assessed as cell growth at 10^-5 M after 48 hrs by SRB assay; assay type: functional; conditions: SF-539, 48 h, read-out: Activity
A549 = assay: Anticancer activity against human A549 cells assessed as cell growth at 10^-5 M after 48 hrs by SRB assay; assay type: functional; conditions: A549, 48 h, read-out: Activity; in short: as §2
RXF 393 = assay: Anticancer activity against human RXF393 cells assessed as cell growth at 10^-5 M after 48 hrs by SRB assay; assay type: functional; conditions: RXF 393, 48 h, read-out: Activity
OVCAR-5 = assay: Anticancer activity against human OVCAR5 cells assessed as cell growth at 10^-5 M after 48 hrs by SRB assay; assay type: functional; conditions: OVCAR-5, 48 h, read-out: Activity
HCC 2998 = assay: Anticancer activity against human HCC2998 cells assessed as cell growth at 10^-5 M after 48 hrs by SRB assay; assay type: functional; conditions: HCC 2998, 48 h, read-out: Activity; in short: as §2
UACC-257 = assay: Anticancer activity against human UACC257 cells assessed as cell growth at 10^-5 M after 48 hrs by SRB assay; assay type: functional; conditions: UACC-257, 48 h, read-out: Activity; in short: as §1
HOP-62 = assay: Anticancer activity against human HOP62 cells assessed as cell growth at 10^-5 M after 48 hrs by SRB assay; assay type: functional; conditions: HOP-62, 48 h, read-out: Activity; in short: as §2
COLO 205 = assay: Anticancer activity against human COLO205 cells assessed as cell growth at 10^-5 M after 48 hrs by SRB assay; assay type: functional; conditions: COLO 205, 48 h, read-out: Activity; in short: as §2
SNB-75 = assay: Anticancer activity against human SNB75 cells assessed as cell growth at 10^-5 M after 48 hrs by SRB assay; assay type: functional; conditions: SNB-75, 48 h, read-out: Activity; in short: as §1
MDA-MB-435 = assay: Anticancer activity against human MDA-MB-435 cells assessed as cell growth at 10^-5 M after 48 hrs by SRB assay; assay type: functional; conditions: MDA-MB-435, 48 h, read-out: Activity
HT-29 = assay: Anticancer activity against human HT-29 cells assessed as cell growth at 10^-5 M after 48 hrs by SRB assay; assay type: functional; conditions: HT-29, 48 h, read-out: Activity; in short: as §2
BT-549 = assay: Anticancer activity against human BT549 cells assessed as cell growth at 10^-5 M after 48 hrs by SRB assay; assay type: functional; conditions: BT-549, 48 h, read-out: Activity; in short: as §2
EKVX = assay: Anticancer activity against human EKVX cells assessed as cell growth at 10^-5 M after 48 hrs by SRB assay; assay type: functional; conditions: read-out: Activity; in short: as §2
LOX IMVI = assay: Anticancer activity against human LOXIMVI cells assessed as cell growth at 10^-5 M after 48 hrs by SRB assay; assay type: functional; conditions: read-out: Activity; in short: as §2

| Structure (SMILES) | growth at 10 µM (SF-268) | growth at 10 µM (UACC-62) | IC50 [1] | growth at 10 µM (NCI/ADR-RES) | growth at 10 µM (A498) | growth at 10 µM (SR) | growth at 10 µM (SNB-19) | growth at 10 µM (DU-145) | growth at 10 µM (SW-620) | growth at 10 µM (HL-60(TB)) | growth at 10 µM (CAKI-1) | growth at 10 µM (OVCAR-4) | growth at 10 µM (SK-MEL-2) | growth at 10 µM (SF-539) | growth at 10 µM (A549) | growth at 10 µM (RXF 393) | growth at 10 µM (OVCAR-5) | growth at 10 µM (HCC 2998) | growth at 10 µM (UACC-257) | growth at 10 µM (HOP-62) | also measured |
| --- | --- | --- | --- | --- | --- | --- | --- | --- | --- | --- | --- | --- | --- | --- | --- | --- | --- | --- | --- | --- | --- |
| O=C(NCCNc1nccc(-c2c(-c3cccc(O)c3)nc3sccn23)n1)Nc1ccccc1 | 79.8% | 24.6% | > 10 µM | 101% | 99.7% | 90.1% | 108% | 110% | 63.3% | 95.1% | 111% | 123% | 97.5% | 62.4% | 90.7% | 86.3% | 114% | 94.7% | 46.2% | 150% | growth at 10 µM (COLO 205): 69.3%; growth at 10 µM (SNB-75): 71.6%; growth at 10 µM (MDA-MB-435): 31.1%; growth at 10 µM (HT-29): 61.9%; growth at 10 µM (BT-549): 96.2%; growth at 10 µM (EKVX): 118%; growth at 10 µM (LOX IMVI): 79.6% |
| COc1cccc(-c2nc3sccn3c2-c2ccnc(NCCNC(=O)c3ccccc3O)n2)c1 | 93.6% | 36.8% | 7.5 µM | 54.6% | 89.7% | 95% | 118% | 94.5% | 119% | 99.5% | 68.8% | 116% | 80.7% | 98% | 82.5% | 78.9% | 112% | 113% | 78.7% | 114% | growth at 10 µM (COLO 205): 107%; growth at 10 µM (SNB-75): 103%; growth at 10 µM (MDA-MB-435): 54.3%; growth at 10 µM (HT-29): 96.4%; growth at 10 µM (BT-549): 81.6%; growth at 10 µM (EKVX): 98.9%; growth at 10 µM (LOX IMVI): 68.5% |
